Assay results from different studies.
Lines come from different studies, so protocols differ.
Cell line: MOLM-13
Effect on: cell growth or viability

O=C(O)c1ccc(CN2CCC(CN[C@@H]3C[C@H]3c3ccccc3)CC2)cc1 — EC50 (resazurin; 96 h): 0.0402 µM
COc1cc(Nc2nccc(-c3cnn4nc(OC)ccc34)n2)cc(C(F)(F)F)c1 — IC50 (ATP luminescence): 0.15 µM
CCCCN(Cc1ccc(C(=O)NO)cc1)C(=O)Nc1ccccc1 — IC50 (ATP luminescence; 72 h): 0.22 µM
N[C@@H](CC(=O)N1CCN(C(c2ccc(F)cc2)c2ccc(F)cc2)CC1)C(=O)N1Cc2ccccc2C1 — IC50 (ATP luminescence; 48 h): 2.03 µM
Nc1nc(Nc2ccc3c(c2)CC[C@@H](N2CCCC2)CC3)nn1-c1cc2c(nn1)-c1ccccc1CCC2 — IC50 (trypan blue; 72 h): 0.167 µM
CCCON(Cc1ccc(C(=O)NO)cc1)C(=O)Nc1ccccc1 — IC50 (ATP luminescence; 72 h): 0.239 µM
CC[C@@H](C)[C@H](N)C(=O)N1Cc2ccccc2C1 — IC50 (ATP luminescence; 48 h): 1.86 µM
N[C@H]1CC[C@H](N[C@@H]2C[C@H]2c2ccccc2)CC1 — EC50 (resazurin; 96 h): 0.00021 µM
COc1cc(-c2ncn(/C=C\C(=O)OC(C)C)n2)cc(C(F)(F)F)c1 — IC50 (72 h): 0.015 µM
C#CCN(C)Cc1ccccc1 — EC50 (resazurin; 96 h): > 2 µM
CC(C)C[C@H](NC(=O)[C@H](Cc1ccccc1)NC(=O)c1cnccn1)B(O)O — IC50 (ATP luminescence): 0.0045 µM
NNCCc1ccccc1 — EC50 (resazurin; 96 h): > 2 µM
Cc1cc2c(cc1N1C(=O)c3cccc4c(CCCO)ccc(c34)C1=O)n(C)c(=O)n2C (racemic) — GI50 (resazurin): 1.06 µM
COc1cc(F)ccc1-c1cc(Nc2cc(CS(C)(=N)=O)ccn2)ncc1F (stereo not drawn) — GI50 (24 h): 0.0938 µM
COc1cc2nccc(Oc3ccc(NC(=O)C4(C(=O)Nc5ccc(F)cc5)CC4)cc3)c2cc1OC — IC50 (trypan blue; 72 h): 0.01 µM
